According to ChEMBL document CHEMBL3621103, “Chemical Synthesis and Biological Activities of 20S,24S/R-Dihydroxyvitamin D3 Epimers and Their 1α-Hydroxyl Derivatives” (J Med Chem, 2015):
The source made the active and inactive calls. The calls are words filed in the database; no cut-off is given here.

Legend:
Vitamin D3 receptor [1] = molecular target: T1, Vitamin D3 receptor (Homo sapiens, UniProt P11473); assay: Transactivation of VDR in human HaCaT cells after 24 hrs by luciferase reporter gene assay; type: cell-based
T1 sequence (P11473 whole entry): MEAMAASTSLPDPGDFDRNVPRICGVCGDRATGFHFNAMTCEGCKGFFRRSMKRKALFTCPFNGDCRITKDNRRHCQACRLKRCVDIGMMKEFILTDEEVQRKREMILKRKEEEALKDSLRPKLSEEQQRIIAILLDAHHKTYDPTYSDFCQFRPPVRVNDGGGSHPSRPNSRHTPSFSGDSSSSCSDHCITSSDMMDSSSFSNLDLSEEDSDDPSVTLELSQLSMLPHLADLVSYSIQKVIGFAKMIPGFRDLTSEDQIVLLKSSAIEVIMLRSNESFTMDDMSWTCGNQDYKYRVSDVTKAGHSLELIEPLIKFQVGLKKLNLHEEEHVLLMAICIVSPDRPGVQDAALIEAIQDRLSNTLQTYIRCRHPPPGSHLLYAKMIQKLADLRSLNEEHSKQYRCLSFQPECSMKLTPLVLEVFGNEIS

[2] = Antiinflammatory activity in DBA/1 mouse splenocytes assessed as IFNgamma production at 100 nM after 2 hrs by ELISA (reference value: 731 +/- 15 pg/ml); type: functional, Splenocyte
[3] = Upregulation of LAIR-1 expression in DBA/1 mouse splenocytes at 10^-7 M after overnight incubation by flow cytometric analysis (reference value: 973 +/- 95); type: functional, cell-based; conditions: Splenocyte
How it was run: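 Splenocytes isolated from DBA/1 mice were cultured overnight with secosteroid at 10−7 M or vehicle control. Cells were stained with fluorochrome-labelled anti-CD4 and anti-LAIR-1 antibodies and analysed by multiparameter flow cytometry, gating on CD4 cells. At least 10 000 cells were counted per sample. Read-out is LAIR-1 mean fluorescence, given as the mean of two separate analyses ± SD.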

Vitamin D3 receptor [4] = molecular target: T1, Vitamin D3 receptor; assay: Transactivation of VDR in human Caco2 cells after 24 hrs by luciferase reporter gene assay; type: cell-based, Caco-2
[5] = molecular target: T2, 25-hydroxyvitamin D-1 alpha hydroxylase, mitochondrial (Mus musculus) (UniProt O35084); assay: Substrate activity at mouse CYP27B1 assessed as 1alpha-hydroxylation by measuring ratio of Kcat to Km after 2 mins by reverse-phase HPLC analysis
T2 sequence (whole entry): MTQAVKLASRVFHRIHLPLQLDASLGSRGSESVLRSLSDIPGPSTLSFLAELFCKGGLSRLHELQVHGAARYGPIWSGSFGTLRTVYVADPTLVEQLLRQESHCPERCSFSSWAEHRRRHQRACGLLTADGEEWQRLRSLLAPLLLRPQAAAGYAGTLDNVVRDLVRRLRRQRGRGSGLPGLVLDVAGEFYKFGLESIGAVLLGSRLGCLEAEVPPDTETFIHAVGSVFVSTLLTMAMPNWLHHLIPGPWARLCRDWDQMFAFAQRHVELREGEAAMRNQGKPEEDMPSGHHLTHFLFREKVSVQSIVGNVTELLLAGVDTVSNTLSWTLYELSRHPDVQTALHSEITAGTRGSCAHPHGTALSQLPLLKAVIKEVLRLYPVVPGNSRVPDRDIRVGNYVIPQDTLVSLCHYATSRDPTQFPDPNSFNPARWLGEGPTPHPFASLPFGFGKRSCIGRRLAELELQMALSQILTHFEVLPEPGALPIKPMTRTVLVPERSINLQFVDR
How it was run: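 Substrates incorporated into dioleoylphosphatidylcholine/cardiolipin vesicles over a range of concentrations and incubated 2 min. Products extracted with dichloromethane and quantified by reverse-phase C18 HPLC. Km and kcat from a Michaelis–Menten fit (±SE of fit); kcat/Km expressed per mmol/mol phospholipid.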

[6] = molecular target: T3, Vitamin D3 receptor (Homo sapiens) (UniProt P11473); assay: Transactivation of VDR in human HaCaT cells up to 1000 nM after 24 hrs by luciferase reporter gene assay; type: cell-based
T3 sequence (whole entry): T1 sequence (P11473 whole entry)
How it was run: (§1)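 Cells were lentivirally transduced with a VDRE-luciferase reporter and selected 1 week with puromycin (1 µg/mL). Seeded at 1000 cells/well in FBS-free medium for 24 h, then treated 24 h with secosteroids in DMSO (0.1% final; 0.1% DMSO as vehicle control). Luciferase read by ONE-Glo. Triplicate per concentration; EC50 reported.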

[7] = molecular target: T3, Vitamin D3 receptor (Homo sapiens); assay: Transactivation of VDR in human Caco2 cells up to 1000 nM after 24 hrs by luciferase reporter gene assay; type: cell-based; conditions: Caco-2; how it was run: as §1

Row | Structure (SMILES) | EC50 (Vitamin D3 receptor [1]) [nM] | Activity [2] [pg/mL] | Flu intensity [3] | EC50 (Vitamin D3 receptor [4]) [nM] | Ratio [5] [min⁻¹] | Activity [6] | Activity [7]
1 | C=C1/C(=C\C=C2/CCC[C@@]3(C)[C@H]2CC[C@@H]3[C@@](C)(O)CC[C@H](O)C(C)C)C[C@@H](O)C[C@@H]1O | 271 | 589 | 1820 | 208 |  |  | 
2 | C=C1CC[C@H](O)C/C1=C/C=C1\CCC[C@@]2(C)[C@H]1CC[C@@H]2[C@@](C)(O)CC[C@H](O)C(C)C |  | 923 | 1540 |  | 0.71 | inactive | inactive
3 | C=C1/C(=C\C=C2/CCC[C@]3(C)[C@@H]([C@H](C)CCCC(C)(C)O)CC[C@@H]23)C[C@@H](O)C[C@@H]1O |  |  | 1640 |  |  |  | 
4 | C=C1/C(=C\C=C2/CCC[C@@]3(C)[C@H]2CC[C@@H]3[C@@](C)(O)CC[C@@H](O)C(C)C)C[C@@H](O)C[C@@H]1O | 64.9 | 291 | 2100 | 66.9 |  |  | 
5 | C=C1/C(=C\C=C2/CCC[C@]3(C)[C@@H]([C@H](C)OCCC(C)(C)O)CC[C@@H]23)C[C@@H](O)C[C@@H]1O [MAXACALCITOL] | 37.9 | 356 | 1510 | 40.8 |  |  | 
6 | C=C1CC[C@H](O)C/C1=C/C=C1\CCC[C@@]2(C)[C@H]1CC[C@@H]2[C@@](C)(O)CC[C@@H](O)C(C)C |  | 465 | 1910 |  | 3.9 | inactive | inactive
